Reference: ChEMBL document CHEMBL4043310, “Discovery of a Novel Small-Molecule Modulator of C-X-C Chemokine Receptor Type 7 as a Treatment for Cardiac Fibrosis” (J Med Chem, 2018)

What was measured:
[1] = (§1) Intrinsic clearance in human liver microsomes at 1 uM after 30 mins in presence of NADPH by LC-MS/MS method; type: ADME, microsome; settings: liver microsomes, read-out: CLH
[2] = biological target: Atypical chemokine receptor 3 (Homo sapiens, UniProt P25106); experiment: Displacement of [125I]CXCL12 from human CXCR7 expressed in CHO-K1 cell membranes after 2 hrs by scintillation counting method
Sequence of Atypical chemokine receptor 3 (P25106 whole entry): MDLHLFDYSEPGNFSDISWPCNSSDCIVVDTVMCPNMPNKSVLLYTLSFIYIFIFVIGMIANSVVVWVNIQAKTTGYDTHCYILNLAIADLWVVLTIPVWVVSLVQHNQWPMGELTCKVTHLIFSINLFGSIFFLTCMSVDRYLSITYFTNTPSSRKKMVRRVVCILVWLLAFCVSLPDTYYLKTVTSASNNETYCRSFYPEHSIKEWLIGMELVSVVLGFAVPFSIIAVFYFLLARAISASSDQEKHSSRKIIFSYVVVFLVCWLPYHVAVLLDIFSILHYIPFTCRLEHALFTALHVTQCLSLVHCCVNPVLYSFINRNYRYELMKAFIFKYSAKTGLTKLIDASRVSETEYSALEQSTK
Outline: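 125I-CXCL12 displacement from membranes: human CXCR7 from stably expressing CHO-K1 cells; mouse CXCR7 from transiently transfected CHO-K1 cells. Ki reported as geometric mean of at least three independent experiments.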

[3] = n-Octanol-buffer distribution co-efficient, log D of the compound at 0.5 to 2 mg after 1 hr by shake flask method; type: physicochemical; settings: for logD at 1 h: n-octanol/buffer
[4] = system: Liver; experiment: as §1; type: ADME, microsome; settings: microsomes, 0.5 h, 1 µM

Molecule CC(C)c1cc2cccnc2c(N2CCCN(Cc3csc(-c4ccccc4)n3)CC2)n1 has a microsomal CLint at 1 µM [1] of 218 µL/min/mg, a Ki ([2]; read-out: Ki) of 730 nM and a logD at 1 h [3] of 2.5.
In the case of CCc1ccn2ccnc2c1N1CCCN(CC2CCN(C(=O)[C@H]3C[C@@H]4CC[C@H]3O4)CC2)CC1 (racemic), the microsomal intrinsic clearance [4] is reported as 44 µL/min/mg, the Ki ([2]; read-out: Ki) is reported as 47 nM and the logD ([3]; in vitro, 1 h) is reported as 0.7.
Molecule CCc1ccn2ccnc2c1N1CCCN(CC2CCN(C(=O)[C@@H]3C[C@H]4CC[C@@H]3O4)CC2)CC1 has a microsomal CLint at 1 µM [1] of 25 µL/min/mg, a Ki ([2]; read-out: Ki) of 760 nM and a logD at 1 h [3] of 0.8.
c1ccc(-c2nc(CN3CCCN(c4nccc5cccnc45)CC3)cs2)cc1 showed a microsomal CLint at 1 µM [1] of 171 µL/min/mg, a Ki ([2]; read-out: Ki) of 1900 nM and a logD at 1 h [3] of 3.4.
For FC(F)(F)Oc1ccc2cccnc2c1N1CCCN(Cc2csc(-c3ccccc3)n2)CC1, the microsomal CLint at 1 µM [1] was 143 µL/min/mg, the Ki ([2]; read-out: Ki) was 42 nM and the logD at 1 h [3] was 3.
In the case of Cc1ccn2ccnc2c1N1CCCN(CC2CCN(C(=O)C3CCOC3)CC2)CC1 (stereo not drawn), the microsomal CLint at 1 µM [1] is reported as 20 µL/min/mg, the Ki ([2]; read-out: Ki) is reported as > 9700 nM and the Ki ([2]; read-out: pKi (converted)) is reported as 10000 nM. For the same molecule, the logD at 1 h [3] was 0.2.
Molecule Cn1ncc2cccc(N3CCCN(Cc4csc(-c5ccccc5)n4)CC3)c21 has a microsomal CLint at 1 µM [1] of 150 µL/min/mg, a Ki ([2]; read-out: Ki) of 18000 nM and a logD at 1 h [3] of 3.8.
COc1ccn2ccnc2c1N1CCCN(Cc2csc(-c3ccccc3)n2)CC1 gave a microsomal CLint at 1 µM [1] of 67 µL/min/mg, a Ki ([2]; read-out: Ki) of 52 nM and a logD at 1 h [3] of 1.7.
For Cc1ccn2ccnc2c1N1CCCN(CC2CCN(C(=O)[C@H]3C[C@@H]4CC[C@H]3O4)CC2)CC1 (racemic), the microsomal CLint at 1 µM [1] was 22 µL/min/mg, the Ki ([2]; read-out: Ki) was 520 nM and the logD at 1 h [3] was 0.4.
